In PubChem BioAssay AID493053 (Broad Institute, 2011):
Values joined by “and” are separate entries in the source; they are usually repeats but may differ in a detail not shown here. Equal values may be shown once. Active and inactive are the calls of the source.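 Rule for the calls: active = signal falling with dose, half-maximal concentration at or below ten times the highest valid dose tested; inconclusive = flat curve with loss between 30% and 70%, or a poor fit; inactive = the rest, including flat or rising curves.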

tested on: not listed separately; experiment: viability loss in BJeLR fibroblasts, dose response, BJeLR cells, dry powder, set 2 (AID 493053); details: BJeLR fibroblasts viability, Alamar Blue fluorescence, 48 h; at 48 µM (top of the series)
Summary of the method: (§1)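 Medium: DMEM and M199 growth medium with heat-inactivated fetal bovine serum. Schedule: 48-h compound exposure (37 °C, 5% CO2), then ~16-h dye incubation. Detection: Alamar Blue fluorescence, excitation 544 nm, emission 590 nm.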

SMILES | activity change, negative = viability loss
O=C(c1noc2ccccc12)N1CCN(C(c2ccccc2)c2ccccc2)CC1 | 3.47% (inactive)
Cc1onc(C(=O)N2CCN(C(c3ccccc3)c3ccccc3)CC2)c1NS(C)(=O)=O | 15.2% (inactive)
Cc1onc(C(=O)N2CCN(C(c3ccccc3)c3ccccc3)CC2)c1N | 10.4% (inactive)
Cc1ccc(C(=O)N2CCN(C(c3ccccc3)c3ccccc3)CC2)c([N+](=O)[O-])c1 | 14.9% (inactive)
Cc1onc(C(=O)N2CCN(C(c3ccccn3)c3ccccn3)CC2)c1[N+](=O)[O-] | 9.75% (inactive)
Cc1oc(C)c(C(=O)N2CCN(C(c3ccccc3)c3ccccc3)CC2)c1C | 12.2% (inactive)
O=[N+]([O-])c1ccc(CN2CCN(C(c3ccccc3)c3ccccc3)CC2)o1 | 2.87% (inactive)
Cc1onc(C(=O)N2CCN(C(c3ccccc3)c3ccccc3)CC2)c1Br | 11.7% (inactive)
O=C(c1ccc([N+](=O)[O-])o1)N1CCCN(C(c2ccccc2)c2ccccc2)CC1 | -4.17% (inactive)
CC(C)c1onc(C(=O)N2CCN(C(c3ccccc3)c3ccccc3)CC2)c1[N+](=O)[O-] | 2.95% (inactive)
Cc1onc(C(=O)N2CCN(C(c3ccccc3)c3ccccc3)CC2)c1C | 15.3% (inactive)
Cc1onc(C(=O)N2CCN(C(c3ccncc3)c3ccncc3)CC2)c1[N+](=O)[O-] | 8.19% (inactive)
CC(=O)Nc1c(C(=O)N2CCN(C(c3ccccc3)c3ccccc3)CC2)noc1C | 11.2% (inactive)

same assay, conditions: BJeLR fibroblasts viability, Alamar Blue fluorescence, 48 h; at 68 µM (top of the series)

SMILES | activity change, negative = viability loss
COc1ccccc1N1CCN(C(=O)c2noc(C)c2[N+](=O)[O-])CC1 | -5.96% (inactive)
Cc1onc(C(=O)NCc2ccc(F)cc2)c1[N+](=O)[O-] | -1.57% (inactive)
Cc1cc(C(=O)N2CCN(Cc3ccccc3)CC2)no1 | 4.49% (inactive)
Cc1onc(C(=O)N2CCOCC2)c1[N+](=O)[O-] | -1.92% (inactive)
CCOC(=O)N1CCN(C(=O)c2noc(C)c2[N+](=O)[O-])CC1 | -2.12% (inactive)

tested on: BJeLR fibroblasts viability, Alamar Blue fluorescence, 48 h; experiment: as above; details: not given
Summary of the method: as §1

SMILES | AC50
Cc1onc(C(=O)N2CCN(C(c3ccc(Cl)cc3)c3ccc(Cl)cc3)CC2)c1[N+](=O)[O-] | 0.071 µM
Cc1onc(C(=O)N2CCN(C(c3ccccc3)c3ccccc3)CC2)c1[N+](=O)[O-] | 2.27 µM and 1.03 µM
Cc1onc(C(=O)N2CCN(C(c3ccccc3)c3ccc(Cl)cc3)CC2)c1[N+](=O)[O-] (stereo not drawn) | 0.129 µM
COc1ccc(C(c2ccc(OC)cc2)N2CCN(C(=O)c3noc(C)c3[N+](=O)[O-])CC2)cc1 | 1.57 µM
Cc1onc(C(=O)N2CCCN(C(c3ccccc3)c3ccccc3)CC2)c1[N+](=O)[O-] | 0.773 µM
Cc1onc(C(=O)NCCNC(c2ccccc2)c2ccccc2)c1[N+](=O)[O-] | 21.6 µM
Cc1onc(C(=O)N2CCN(Cc3ccccc3)CC2)c1[N+](=O)[O-] | 65.3 µM
Cc1onc(C(=O)N2CCN(C(c3ccc(F)cc3)c3ccc(F)cc3)CC2)c1[N+](=O)[O-] | 0.183 µM
O=C(c1ccc([N+](=O)[O-])o1)N1CCN(C(c2ccc(F)cc2)c2ccc(F)cc2)CC1 | 50.8 µM
O=C(NCCNC(c1ccccc1)c1ccccc1)c1ccc([N+](=O)[O-])o1 | 39.1 µM
